Values after ≈ are worked out from the molar mass of the structure shown. Active and inactive are the calls of the source. No cut-off for these calls is given here.
How the values were obtained:
Rattus norvegicus [1] = assay: Volume of distribution at steady state in rat at 10 mg/kg, po; format: ADME, organism-based; parameters: dose 10 mg/kg, route oral; settings: in vivo
How it was run: (§1)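 Rat pharmacokinetics: compounds given iv (1 or 3 mg/kg) and po (5 or 10 mg/kg) in 2% Vitamin E TPGS (tocopheryl polyethylene glycol 1000 succinate). Plasma sampled over 24 h for Cmax, Tmax, AUC0–24 h, T1/2, clearance, Vss and oral bioavailability. Brain to plasma ratio also measured.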

[2] = Inhibition of KV channel at 4 uM
How it was run: (§2)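 Selectivity panel of 69 targets, test compound at 4 μM, a level set by aqueous solubility limits; percent inhibition recorded per target.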

[3] = Cmax in rat at 1 mg/kg, iv; format: ADME, organism-based; parameters: dose 1 mg/kg, route intravenous; settings: in vivo
How it was run: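 Rat PK, intravenous arm of a paired iv/po study. Dosed in 2% Vitamin E TPGS (tocopheryl polyethylene glycol 1000 succinate). Parameters derived from plasma: Cmax, AUC0–24 h, terminal T1/2.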

[4] = target: Endothelin receptor type B (Homo sapiens) (UniProt P24530); assay: Inhibition of endothelin ETB at 4 uM
How it was run: (§3)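 Single-concentration screen within a 69-target selectivity panel. The test concentration was 4 μM, a level set by the compound's limited aqueous solubility.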

Rattus norvegicus [5] = assay: Toxicity in Sprague-Dawley rat assessed as effect on vertical activity at 30 mg/kg, po measured after 3 hrs for 1 hr; format: organism-based; parameters: dose 30 mg/kg, route oral; settings: in vivo
How it was run: (§4)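 Rats not habituated to the test environment, dosed orally at 3, 10 and 30 mg/kg. Spontaneous locomotor activity recorded after dosing: horizontal activity as movement time, plus vertical activity (rearing). Test run to exclude sedation.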

Rattus norvegicus [6] = assay: Oral bioavailability in rat at 10 mg/kg; format: ADME, organism-based; settings: in vivo; how it was run: as §1
[7] = Inhibition of Neurotensin receptor at 4 uM; how it was run: as §3
[8] = Half life in rat at 10 mg/kg, po; format: ADME, organism-based; parameters: dose 10 mg/kg, route oral; settings: in vivo
[9] = Inhibition of AMPA receptor at 4 uM; how it was run: as §2
[10] = target: Histamine H1 receptor (Homo sapiens) (UniProt P35367); assay: Inhibition of Histamine H1 receptor at 4 uM; how it was run: as §2
Rattus norvegicus [11] = assay: Toxicity in Sprague-Dawley rat assessed as effect on horizontal movement at 10 mg/kg, po measured after 3 hrs for 1 hr; format: organism-based; parameters: dose 10 mg/kg, route oral; settings: in vivo; how it was run: as §4
[12] = target: Substance-P receptor (Homo sapiens) (UniProt P25103); assay: Inhibition of Neurokinin NK1 receptor at 4 uM; how it was run: as §2
[13] = target: Alpha-2A adrenergic receptor (Homo sapiens) (UniProt P08913); assay: Inhibition of adrenergic alpha 2 receptor at 4 uM; how it was run: as §3
[14] = target: Interleukin-6 (Homo sapiens) (UniProt P05231); assay: Inhibition of IL-6 at 4 uM; how it was run: as §2
[15] = target: Adenosine receptor A3 (Homo sapiens) (UniProt P0DMS8); assay: Inhibition of adenosine A3 receptor at 4 uM; how it was run: as §3
Rattus norvegicus [16] = assay: Ex vivo CRF-1 receptor occupancy in po dosed rat cortical homogenate assessed as inhibition of [I125]-sauvagine binding pretreated for 3 hrs; format: functional, organism-based
How it was run: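 Rats dosed orally at 1, 3 and 10 mg/kg; cortex taken at 3 h for ex vivo binding. Specific [125I]-sauvagine binding compared with vehicle-treated rats to give ex vivo ID50.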

[17] = target: Somatostatin receptor (Homo sapiens) (UniProt P35346+P30874+P31391+P30872+P32745); assay: Inhibition of somatostatin at 4 uM; how it was run: as §3
[18] = target: Alpha-1A adrenergic receptor (Homo sapiens) (UniProt P35348); assay: Inhibition of adrenergic alpha 1 receptor at 4 uM; how it was run: as §3
[19] = target: Type-1 angiotensin II receptor (Homo sapiens) (UniProt P30556); assay: Inhibition of angiotensin AT1 receptor at 4 uM; how it was run: as §3
[20] = Inhibition of diltiazem calcium channel at 4 uM; how it was run: as §3
[21] = target: Sodium- and chloride-dependent betaine transporter (Homo sapiens) (UniProt P48065); assay: Inhibition of GABA transporter at 4 uM; how it was run: as §2
Rattus norvegicus [22] = species: Rattus norvegicus; assay: Metabolic stability in rat assessed as oxidation of isopentyl group; format: ADME, organism-based; settings: in vivo
[23] = target: Cholecystokinin receptor type A (Homo sapiens) (UniProt P32238); assay: Inhibition of cholecystokinin CCKA receptor at 4 uM; how it was run: as §3
[24] = Inhibition of bombesin receptor at 4 uM; how it was run: as §3
[25] = target: 5-hydroxytryptamine receptor 5A (Homo sapiens) (UniProt P47898); assay: Inhibition of Serotonin 5HT5A receptor at 4 uM; how it was run: as §3
hERG (KCNH2) = hERG (KCNH2) (Homo sapiens, UniProt Q12809); assay: Inhibition of human ERG expressed in african green monkey COS7 cells at 3 uM by electrophysiological assay; format: cell-based; settings: COS-7 cells (African green monkey) expressing human ERG
[26] = target: Histamine H3 receptor (Homo sapiens) (UniProt Q9Y5N1); assay: Inhibition of Histamine H3 receptor at 4 uM; how it was run: as §2
[27] = Tmax in rat at 1 mg/kg, iv; format: ADME, organism-based; parameters: dose 1 mg/kg, route intravenous; settings: in vivo; how it was run: as §1
[28] = Volume of distribution at steady state in rat at 1 mg/kg, iv; format: ADME, organism-based; parameters: dose 1 mg/kg, route intravenous; settings: in vivo, read-out: Vdss; how it was run: as §1
[29] = Ratio of drug level in brain to plasma of rat at 1 mg/kg, iv; format: ADME, organism-based; parameters: dose 1 mg/kg, route intravenous; settings: read-out: BPR; how it was run: as §1
[30] = target: Gastrin/cholecystokinin type B receptor (Homo sapiens) (UniProt P32239); assay: Inhibition of cholecystokinin CCKB receptor at 4 uM; how it was run: as §3
[31] = Inhibition of KCa channel at 4 uM; how it was run: as §2
Rattus norvegicus [32] = assay: Decrease in restrained-stress induced […] release in plasma of Sprague-Dawley rat at 10 mg/kg, po pretreated with compound for 3 hrs by radioimmunoassay; format: functional, organism-based; parameters: dose 10 mg/kg
How it was run: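 Rats orally pretreated, then restrained for 10 min to induce stress. Plasma ACTH measured and compared with vehicle/no-stress and vehicle/stress groups.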

[33] = Inhibition of L-type calcium channel at 4 uM; how it was run: as §2
[34] = target: D(3) dopamine receptor (Homo sapiens) (UniProt P35462); assay: Inhibition of dopamine D3 receptor at 4 uM; how it was run: as §3
[35] = target: Corticotropin-releasing factor receptor 1 (Rattus norvegicus, UniProt P35353); assay: Displacement of [125I]-sauvagine from rat CRF-1 receptor expressed in rat cortical membrane after 2 hrs by scintillation counting; format: cell membranes
How it was run: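 Displacement of [125I]-sauvagine binding from rat cortical membrane homogenate with increasing compound concentrations; Ki derived.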

[36] = Inhibition of adenosine A2 receptor at 4 uM; how it was run: as §3
[37] = Inhibition of Opiate receptor at 4 uM; how it was run: as §3
[38] = Inhibition of NMDA receptor at 4 uM; how it was run: as §2
Rattus norvegicus [39] = assay: Antihyperlocomotion activity in Wistar rat assessed as decrease in CRF-induced hyperlocomotion at 30 mg/kg, po administered 3 hrs before CRF challenge measured after 1 hr; format: functional, organism-based; parameters: dose 30 mg/kg
How it was run: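 Rats received 0.3 μg CRF intracerebroventricularly, with oral pretreatment 3 h before in vehicle TPGS. Readout was movement time (locomotor activity), compared against TPGS/CRF controls.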

[40] = target: Cannabinoid receptor 2 (Homo sapiens) (UniProt P34972); assay: Inhibition of cannabinoid CB2 receptor at 4 uM; how it was run: as §3
[41] = Clearance in rat at 10 mg/kg, po; format: ADME, organism-based; parameters: dose 10 mg/kg, route oral; settings: in vivo
[42] = target: Adenosine receptor A1 (Homo sapiens) (UniProt P30542); assay: Inhibition of adenosine A1 receptor at 4 uM; how it was run: as §3
[43] = Ratio of drug level in brain to plasma of rat at 10 mg/kg, po; format: ADME, organism-based; parameters: dose 10 mg/kg, route oral; settings: read-out: BPR; how it was run: as §1

Chain of Alpha-1A adrenergic receptor (Homo sapiens) (P35348 whole entry): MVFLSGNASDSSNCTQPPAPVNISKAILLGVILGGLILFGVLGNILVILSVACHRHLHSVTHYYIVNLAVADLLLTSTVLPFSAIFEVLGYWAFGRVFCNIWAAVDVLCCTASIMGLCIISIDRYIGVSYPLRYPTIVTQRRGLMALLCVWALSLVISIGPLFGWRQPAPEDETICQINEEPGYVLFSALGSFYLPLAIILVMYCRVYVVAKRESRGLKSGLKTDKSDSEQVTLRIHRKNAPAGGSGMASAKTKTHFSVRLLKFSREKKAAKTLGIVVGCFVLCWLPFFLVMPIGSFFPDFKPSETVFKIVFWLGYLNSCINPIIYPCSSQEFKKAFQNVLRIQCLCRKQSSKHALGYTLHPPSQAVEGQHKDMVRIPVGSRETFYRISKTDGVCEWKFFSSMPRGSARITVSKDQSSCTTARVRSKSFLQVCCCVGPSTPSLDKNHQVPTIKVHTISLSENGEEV
Chain of Endothelin receptor type B (Homo sapiens) (P24530 whole entry): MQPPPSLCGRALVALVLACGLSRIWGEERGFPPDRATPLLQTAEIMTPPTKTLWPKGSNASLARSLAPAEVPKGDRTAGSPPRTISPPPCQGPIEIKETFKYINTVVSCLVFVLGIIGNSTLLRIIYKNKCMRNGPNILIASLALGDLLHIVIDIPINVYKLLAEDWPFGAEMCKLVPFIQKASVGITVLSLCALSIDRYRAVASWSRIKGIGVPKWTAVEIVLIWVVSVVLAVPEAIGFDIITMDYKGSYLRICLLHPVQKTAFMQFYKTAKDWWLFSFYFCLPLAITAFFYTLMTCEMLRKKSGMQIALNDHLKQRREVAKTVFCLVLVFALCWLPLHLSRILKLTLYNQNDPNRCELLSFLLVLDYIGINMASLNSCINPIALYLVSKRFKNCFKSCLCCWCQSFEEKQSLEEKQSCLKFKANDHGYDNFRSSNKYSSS
Chain of Adenosine receptor A1 (Homo sapiens) (P30542 whole entry): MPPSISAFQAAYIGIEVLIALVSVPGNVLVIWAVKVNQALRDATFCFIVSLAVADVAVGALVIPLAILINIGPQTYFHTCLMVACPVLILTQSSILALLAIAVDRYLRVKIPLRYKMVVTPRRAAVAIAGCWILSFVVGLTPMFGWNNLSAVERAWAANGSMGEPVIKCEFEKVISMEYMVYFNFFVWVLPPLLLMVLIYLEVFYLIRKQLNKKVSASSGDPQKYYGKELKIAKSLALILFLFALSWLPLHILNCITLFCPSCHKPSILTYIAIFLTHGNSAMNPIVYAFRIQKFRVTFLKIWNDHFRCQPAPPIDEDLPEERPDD
Chain of Adenosine receptor A3 (Homo sapiens) (P0DMS8 whole entry): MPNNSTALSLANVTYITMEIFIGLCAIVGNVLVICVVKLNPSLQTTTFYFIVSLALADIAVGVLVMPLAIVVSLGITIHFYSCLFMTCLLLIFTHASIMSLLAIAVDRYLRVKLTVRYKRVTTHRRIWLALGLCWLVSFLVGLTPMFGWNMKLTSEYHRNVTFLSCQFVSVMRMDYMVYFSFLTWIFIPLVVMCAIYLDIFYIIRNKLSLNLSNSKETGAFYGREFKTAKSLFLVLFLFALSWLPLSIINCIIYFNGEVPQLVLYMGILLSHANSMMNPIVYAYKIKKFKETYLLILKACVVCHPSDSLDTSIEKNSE
Chain of Type-1 angiotensin II receptor (Homo sapiens) (P30556 whole entry): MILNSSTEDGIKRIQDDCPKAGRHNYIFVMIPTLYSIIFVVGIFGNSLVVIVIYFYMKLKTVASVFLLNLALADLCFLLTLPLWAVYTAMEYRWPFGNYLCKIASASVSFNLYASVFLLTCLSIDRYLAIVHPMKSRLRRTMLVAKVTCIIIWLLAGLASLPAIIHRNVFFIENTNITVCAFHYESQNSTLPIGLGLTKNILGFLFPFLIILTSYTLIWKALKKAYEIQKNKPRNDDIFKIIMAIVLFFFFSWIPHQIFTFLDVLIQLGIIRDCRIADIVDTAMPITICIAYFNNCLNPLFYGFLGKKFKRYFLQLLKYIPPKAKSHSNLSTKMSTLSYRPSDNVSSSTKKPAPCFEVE
Chain of Corticotropin-releasing factor receptor 1 (P35353 whole entry): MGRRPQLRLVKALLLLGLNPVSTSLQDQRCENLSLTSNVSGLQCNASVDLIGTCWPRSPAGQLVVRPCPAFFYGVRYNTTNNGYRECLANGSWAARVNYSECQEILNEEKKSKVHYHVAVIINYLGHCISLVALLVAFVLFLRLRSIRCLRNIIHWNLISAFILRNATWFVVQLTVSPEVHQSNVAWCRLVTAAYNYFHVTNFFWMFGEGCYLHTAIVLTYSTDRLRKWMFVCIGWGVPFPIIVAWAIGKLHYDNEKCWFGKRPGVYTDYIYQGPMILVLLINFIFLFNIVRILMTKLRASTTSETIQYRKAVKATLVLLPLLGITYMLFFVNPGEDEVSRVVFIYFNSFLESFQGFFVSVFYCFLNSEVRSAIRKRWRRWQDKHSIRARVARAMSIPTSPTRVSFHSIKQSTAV
Chain of Histamine H3 receptor (Homo sapiens) (Q9Y5N1 whole entry): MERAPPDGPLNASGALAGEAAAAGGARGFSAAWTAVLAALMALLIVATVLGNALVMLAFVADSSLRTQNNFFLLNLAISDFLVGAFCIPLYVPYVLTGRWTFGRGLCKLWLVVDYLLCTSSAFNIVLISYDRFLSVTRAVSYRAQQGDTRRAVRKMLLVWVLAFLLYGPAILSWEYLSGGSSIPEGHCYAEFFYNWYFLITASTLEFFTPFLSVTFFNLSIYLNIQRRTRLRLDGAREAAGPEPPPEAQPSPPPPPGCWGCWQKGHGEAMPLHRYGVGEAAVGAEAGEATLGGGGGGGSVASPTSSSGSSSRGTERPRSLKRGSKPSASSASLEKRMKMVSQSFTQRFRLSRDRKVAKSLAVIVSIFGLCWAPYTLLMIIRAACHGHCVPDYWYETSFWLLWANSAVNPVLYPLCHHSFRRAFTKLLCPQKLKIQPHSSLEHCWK
Chain of Interleukin-6 (Homo sapiens) (P05231 whole entry): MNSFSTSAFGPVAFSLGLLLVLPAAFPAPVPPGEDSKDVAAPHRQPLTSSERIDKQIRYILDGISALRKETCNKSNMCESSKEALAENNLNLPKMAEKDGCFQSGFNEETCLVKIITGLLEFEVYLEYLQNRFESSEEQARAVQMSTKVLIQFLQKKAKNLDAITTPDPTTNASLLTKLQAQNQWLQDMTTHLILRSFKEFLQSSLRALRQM
Chain of Histamine H1 receptor (Homo sapiens) (P35367 whole entry): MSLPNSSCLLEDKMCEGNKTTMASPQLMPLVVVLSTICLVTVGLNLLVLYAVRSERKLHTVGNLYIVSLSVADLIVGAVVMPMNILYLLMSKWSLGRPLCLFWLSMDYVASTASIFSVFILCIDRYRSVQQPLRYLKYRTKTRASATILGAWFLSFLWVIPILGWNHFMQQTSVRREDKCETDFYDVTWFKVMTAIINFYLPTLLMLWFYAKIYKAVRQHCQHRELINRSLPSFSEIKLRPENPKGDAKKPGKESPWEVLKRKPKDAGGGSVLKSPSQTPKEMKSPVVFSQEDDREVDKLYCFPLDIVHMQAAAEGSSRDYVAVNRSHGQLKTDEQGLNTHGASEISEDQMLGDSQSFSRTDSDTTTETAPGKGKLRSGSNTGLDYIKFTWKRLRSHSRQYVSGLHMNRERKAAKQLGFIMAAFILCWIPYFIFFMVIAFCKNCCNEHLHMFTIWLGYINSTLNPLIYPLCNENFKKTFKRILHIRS
Chain of Sodium- and chloride-dependent betaine transporter (Homo sapiens) (P48065 whole entry): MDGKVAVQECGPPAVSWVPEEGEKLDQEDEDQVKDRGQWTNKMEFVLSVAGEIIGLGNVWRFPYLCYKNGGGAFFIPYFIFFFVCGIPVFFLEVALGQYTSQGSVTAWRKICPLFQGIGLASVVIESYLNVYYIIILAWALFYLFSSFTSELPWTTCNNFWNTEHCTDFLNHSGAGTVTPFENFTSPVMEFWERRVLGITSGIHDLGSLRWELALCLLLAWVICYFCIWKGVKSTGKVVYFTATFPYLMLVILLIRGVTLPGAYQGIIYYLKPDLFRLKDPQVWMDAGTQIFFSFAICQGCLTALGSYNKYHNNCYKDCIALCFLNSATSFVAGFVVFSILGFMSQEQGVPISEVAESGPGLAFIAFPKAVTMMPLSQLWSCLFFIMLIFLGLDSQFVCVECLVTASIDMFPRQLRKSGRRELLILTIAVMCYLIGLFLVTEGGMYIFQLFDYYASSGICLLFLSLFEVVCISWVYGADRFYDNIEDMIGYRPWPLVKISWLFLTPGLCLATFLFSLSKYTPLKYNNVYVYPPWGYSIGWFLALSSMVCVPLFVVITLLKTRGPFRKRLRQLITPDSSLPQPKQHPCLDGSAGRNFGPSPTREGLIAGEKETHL
Chain of Alpha-2A adrenergic receptor (Homo sapiens) (P08913 whole entry): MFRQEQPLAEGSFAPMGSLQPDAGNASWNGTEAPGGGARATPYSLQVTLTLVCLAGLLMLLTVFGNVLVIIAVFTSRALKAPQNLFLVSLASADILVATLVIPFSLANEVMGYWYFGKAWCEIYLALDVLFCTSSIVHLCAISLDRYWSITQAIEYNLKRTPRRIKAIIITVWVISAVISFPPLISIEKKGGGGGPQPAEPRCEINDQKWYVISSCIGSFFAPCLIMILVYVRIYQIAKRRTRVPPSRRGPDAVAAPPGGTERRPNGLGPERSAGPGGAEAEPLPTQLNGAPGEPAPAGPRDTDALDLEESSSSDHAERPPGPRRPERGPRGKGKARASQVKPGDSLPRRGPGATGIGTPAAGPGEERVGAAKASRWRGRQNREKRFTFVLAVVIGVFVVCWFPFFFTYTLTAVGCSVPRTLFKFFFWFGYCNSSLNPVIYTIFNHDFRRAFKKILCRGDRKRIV
Chain of Cannabinoid receptor 2 (Homo sapiens) (P34972 whole entry): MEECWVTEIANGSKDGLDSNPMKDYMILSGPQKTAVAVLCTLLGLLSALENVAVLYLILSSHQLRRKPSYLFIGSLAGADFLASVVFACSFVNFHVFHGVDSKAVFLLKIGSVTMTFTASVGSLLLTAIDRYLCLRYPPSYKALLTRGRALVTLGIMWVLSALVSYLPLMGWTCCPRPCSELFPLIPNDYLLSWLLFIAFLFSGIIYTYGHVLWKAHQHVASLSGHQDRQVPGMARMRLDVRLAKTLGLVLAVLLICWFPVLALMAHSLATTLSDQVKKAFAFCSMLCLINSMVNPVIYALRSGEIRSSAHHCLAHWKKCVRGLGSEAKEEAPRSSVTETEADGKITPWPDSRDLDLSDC

CCC(CC)Nc1nc(C)c(-c2ccc(OC(F)(F)F)cc2OC)nc1OC
Vdss (Rattus norvegicus [1]): 7.8 L/kg
inhibition [2]: > 16%
Cmax [3]: 456 ng/mL
inhibition [4]: > 16%
Activity (Rattus norvegicus [5]): Non-toxic
F (Rattus norvegicus [6]): 45%
inhibition [7]: > 16%
half-life [8]: 8.4 h
inhibition [9]: > 16%
inhibition [10]: > 16%
Activity (Rattus norvegicus [11]): Non-toxic
inhibition [12]: > 16%
inhibition [13]: > 16%
inhibition [14]: > 16%
inhibition [15]: > 16%
IC50 (Rattus norvegicus [16]): 0.071 µg/mL (≈ 0.178 µM)
ED50 (Rattus norvegicus [16]; po, read-out: ID50 (the source's name)): 2 mg/kg
inhibition [17]: > 16%
inhibition [18]: > 16%
inhibition [19]: > 16%
inhibition [20]: > 16%
inhibition [21]: > 16%
Stability (Rattus norvegicus [22]): Unstable
inhibition [23]: > 16%
inhibition [24]: > 16%
inhibition [25]: > 16%
inhibition at 3 µM (hERG (KCNH2)): 17%
inhibition [26]: > 16%
Tmax [27]: 4 h
Vd [28]: 7.8 L/kg
Kp [29]: 5.4
inhibition [30]: > 16%
inhibition [31]: > 16%
Activity (Rattus norvegicus [32]): Active
inhibition [33]: > 16%
inhibition [34]: > 16%
Ki [35]: 9.8 nM
inhibition [36]: > 16%
inhibition [37]: > 16%
inhibition [38]: > 16%
Activity (Rattus norvegicus [39]): Active
inhibition [40]: > 16%
CL/F [41]: 12 mL/min/kg
inhibition [42]: > 16%
Kp [43]: 5.4

From ChEMBL document CHEMBL1806459, “Discovery of N-(1-ethylpropyl)-[3-methoxy-5-(2-methoxy-4-trifluoromethoxyphenyl)-6-methyl-pyrazin-2-yl]amine 59 (NGD 98-2): an orally active corticotropin releasing factor-1 (CRF-1) receptor antagonist” (J Med Chem, 2011)
